Test results from ChEMBL document CHEMBL4823272 (Eur J Med Chem, 2021).
Calls of active or inactive are those of the source. The calls are words filed in the database; no cut-off is given here.

Tests used:
[1] = biological target: T1, Amyloid-beta precursor protein (Homo sapiens, UniProt P05067); experiment: Inhibition of human amyloid beta (1 to 40) fibrillization at 100 uM measured every 15 mins by Thioflavin-T fluorescence assay relative to control
[2] = Drug concentration in CD-1 mouse plasma at 5 mg/kg, po measured after 0.5 hrs by LC-MS/MS analysis; type: ADME, organism-based
Method in brief: (§1)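 Male CD-1 mice dosed 5 mg/kg orally, n = 3 per time point. At 0.5 and 2.5 h, blood taken by cardiac puncture, then transcardial PBS perfusion. Brains homogenized in three volumes of PBS. Samples precipitated with cold acetonitrile, supernatant diluted with two volumes of 0.1% formic acid water, measured by LC-MS/MS. Brain/plasma ratio from these levels.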

[3] = Drug concentration in CD-1 mouse brain at 5 mg/kg, po measured after 2.5 hrs by LC-MS/MS analysis; type: ADME, organism-based
Method in brief: as §1

SIM-A9 [4] = experiment: Induction of phagocytosis in LPS-stimulated mouse SIM-A9 cells assessed as increase in FITC signal measured after 24 hrs by FITC analysis; type: functional, cell-based
Method in brief: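 SIM-A9 cells given LPS plus compound for 24 h, then FITC-labelled killed E. coli bioparticles at 0.125 mg/mL final for 1 h at 37 °C. Extracellular signal quenched with 0.4% trypan blue. Intracellular FITC read at Ex 494/Em 518. Mean ± SD.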

SIM-A9 [5] = experiment: Anti-inflammatory activity in LPS-stimulated mouse SIM-A9 cells assessed as downregulation of iNOS expression at 2.7 uM measured after 24 hrs by Western blot analysis; type: functional, cell-based
Method in brief: (§2)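 SIM-A9 murine microglia in DMEM-F12 with 10% FBS and 5% horse serum, seeded 0.25 × 10⁶ cells/well one day before. Stimulated with 5 ng/mL LPS plus compound for 24 h. Cells lysed in RIPA with protease inhibitors, protein by Micro BCA. Equal protein on SDS-PAGE, PVDF transfer, probed with iNOS, COX-2 and tubulin antibodies (1:1000), HRP chemiluminescence.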

[6] = Drug concentration in CD-1 mouse brain at 5 mg/kg, po measured after 0.5 hrs by LC-MS/MS analysis; type: ADME, organism-based
Method in brief: as §1

[7] = Ratio of drug concentration in brain to plasma of CD-1 mouse at 5 mg/kg, po after 0.5 hrs; type: ADME, organism-based; conditions: read-out: BPR
Method in brief: as §1

[8] = Drug concentration in CD-1 mouse plasma at 5 mg/kg, po measured after 2.5 hrs by LC-MS/MS analysis; type: ADME, organism-based
Method in brief: as §1

SIM-A9 [9] = experiment: Anti-inflammatory activity in LPS-stimulated mouse SIM-A9 cells assessed as downregulation of COX-2 expression at 2.7 uM measured after 24 hrs by Western blot analysis; type: functional, cell-based
Method in brief: as §2

SIM-A9 [10] = experiment: Anti-inflammatory activity in mouse SIM-A9 cells assessed as inhibition of LPS-induced TNF-alpha production at 2.7 uM measured after 24 hrs by ELISA; type: functional, cell-based
Method in brief: (§3)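 SIM-A9 cells seeded 0.25 × 10⁶/well a day ahead, then given 5 ng/mL LPS with compound for 24 h. Supernatants assayed by sandwich ELISA: capture antibody 1:250, detection antibody 1:250, avidin-HRP, TMB, stop with 2 N H₂SO₄. Read at 450 nm, 570 nm correction. Mean ± SD, n = 3.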

SIM-A9 [11] = experiment: Anti-inflammatory activity in mouse SIM-A9 cells assessed as inhibition of LPS-induced IL-6 production at 2.7 uM measured after 24 hrs by ELISA; type: functional, cell-based
Method in brief: as §3

[12] = biological target: T1, Amyloid-beta precursor protein; experiment: Inhibition of human biotinylated amyloid beta (1 to 42) oligomerization measured after 1 hr by ELISA
Method in brief: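 HFIP/TFA-treated biotinylated Aβ1-42 in DMSO/OFB buffer incubated with compound 1 h at room temperature, stopped with 0.3% Tween 20. Captured on NeutrAvidin-coated plates blocked with OFB-T (pH 7.50), 2 h at 150 rpm. Streptavidin-HRP 1:10,000 for 1 h, TMB/H₂O₂, stopped with 2% H₂SO₄, read at 450 nm. IC50 from 4-parameter logistic fit normalized to DMSO and Tween-20 controls.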

[13] = Ratio of drug concentration in brain to plasma of CD-1 mouse at 5 mg/kg, po after 2.5 hrs; type: ADME, organism-based; conditions: read-out: BPR
Method in brief: as §1

SIM-A9 [14] = experiment: Anti-inflammatory activity in mouse SIM-A9 cells assessed as inhibition of LPS-induced NO production at 2.7 uM measured after 24 hrs by Griess reagent based assay; type: functional, cell-based
Method in brief: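 SIM-A9 cells given 5 ng/mL LPS with compound for 24 h. Conditioned medium mixed with sulfanilamide, then N-naphthyl-ethylenediamine, 5–10 min dark at room temperature. Absorbance at 520–550 nm, NO quantified against a standard curve. n = 3.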

T1 sequence (P05067 whole entry): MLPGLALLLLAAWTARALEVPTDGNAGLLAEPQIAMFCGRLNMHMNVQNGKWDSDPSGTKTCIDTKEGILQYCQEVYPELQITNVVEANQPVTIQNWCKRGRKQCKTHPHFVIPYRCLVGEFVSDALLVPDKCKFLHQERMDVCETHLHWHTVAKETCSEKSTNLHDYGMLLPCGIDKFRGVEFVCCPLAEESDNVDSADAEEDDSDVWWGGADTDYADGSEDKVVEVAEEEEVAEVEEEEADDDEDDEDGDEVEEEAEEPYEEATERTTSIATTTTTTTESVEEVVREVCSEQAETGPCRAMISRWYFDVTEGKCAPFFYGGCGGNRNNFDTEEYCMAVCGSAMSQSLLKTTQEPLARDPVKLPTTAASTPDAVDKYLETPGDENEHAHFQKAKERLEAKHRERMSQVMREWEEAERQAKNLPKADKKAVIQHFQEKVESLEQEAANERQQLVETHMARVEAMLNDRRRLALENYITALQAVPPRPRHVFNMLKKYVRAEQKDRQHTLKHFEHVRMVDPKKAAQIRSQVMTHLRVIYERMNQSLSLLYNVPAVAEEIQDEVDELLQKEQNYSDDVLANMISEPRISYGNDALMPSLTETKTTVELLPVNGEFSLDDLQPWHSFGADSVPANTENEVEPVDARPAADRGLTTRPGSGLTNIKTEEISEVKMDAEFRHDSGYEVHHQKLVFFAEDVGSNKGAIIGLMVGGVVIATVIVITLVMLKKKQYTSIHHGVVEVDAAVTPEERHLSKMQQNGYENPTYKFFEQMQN

| SMILES | inhibition [1] | IC50 [12] | also measured |
| --- | --- | --- | --- |
| CNS(=O)(=O)c1cc(-c2nnn[nH]2)c(NCc2ccco2)cc1Cl | 14.1% | – | – |
| CN(Cc1ccccc1)S(=O)(=O)c1cc(C(=O)O)c(NCc2ccco2)cc1Cl | inactive | – | concentration at 0.5 h [2]: 1030 ng/mL; concentration at 2.5 h [3]: 0.1 ng/g; Activity (SIM-A9 [4]): Active; Activity (SIM-A9 [5]): Active; concentration at 0.5 h [6]: 0.8 ng/g; Kp at 0.5 h [7]: 0.0008; concentration at 2.5 h [8]: 873 ng/mL; Activity (SIM-A9 [9]): Active; Activity (SIM-A9 [10]): Active; Activity (SIM-A9 [11]): Active |
| O=C(O)c1ccc(F)cc1NCc1ccco1 | 12.4% | – | – |
| COc1ccc(C(O)C(F)(F)F)c(NCc2ccco2)c1 (stereo not drawn) | 36.8% | Not Active | – |
| O=C(O)c1cc(S(=O)(=O)NCc2ccccc2)c(Cl)cc1NCc1ccco1 | 11.8% | Not Active | – |
| O=C(O)c1cc(C(=O)N2CCCCC2)c(Cl)cc1NCc1ccco1 | 11% | Not Active | – |
| Cc1ccc(CNS(=O)(=O)c2cc(C(=O)O)c(NCc3ccco3)cc2Cl)cc1 | inactive | Not Active | – |
| O=C(O)c1cc(S(=O)(=O)NCCc2ccccc2)c(Cl)cc1NCc1ccco1 | inactive | Not Active | – |
| NC(=O)c1cc(C(=O)O)c(NCc2ccco2)cc1Cl | 32.4% | Not Active | – |
| CCCCCCNS(=O)(=O)c1cc(C(=O)O)c(NCc2ccco2)cc1Cl | 39.2% | – | – |
| OC(c1ccc(Br)cc1NCc1cscn1)C(F)(F)F (stereo not drawn) | 33% | Not Active | Activity (SIM-A9 [4]): Active |
| NS(=O)(=O)c1cc(C(=O)O)c(NCc2ccco2)cc1Cl [FUROSEMIDE] | 8.56% | Not Active | concentration at 0.5 h [2]: 1730 ng/mL; concentration at 2.5 h [3]: 7.8 ng/g; Kp at 2.5 h [13]: 0.005; concentration at 0.5 h [6]: 8.7 ng/g; Kp at 0.5 h [7]: 0.005; concentration at 2.5 h [8]: 1630 ng/mL |
| CCNC(=O)c1cc(C(=O)O)c(NCc2ccco2)cc1Cl | 24.6% | Not Active | – |
| CCNS(=O)(=O)c1cc(C(=O)O)c(NCc2ccco2)cc1Cl | 21.3% | – | – |
| OC(c1ccc(Br)cc1NCc1ccco1)C(F)(F)F (stereo not drawn) | 81.3% | Not Active | Activity (SIM-A9 [5]): Active; Activity (SIM-A9 [14]): Active; Activity (SIM-A9 [9]): Active; Activity (SIM-A9 [10]): Active; Activity (SIM-A9 [11]): Active |
| OC(c1ccc(Cl)cc1NCc1ccco1)C(F)(F)F (stereo not drawn) | 60.7% | Not Active | Activity (SIM-A9 [5]): Active; Activity (SIM-A9 [14]): Active; Activity (SIM-A9 [9]): Active; Activity (SIM-A9 [10]): Active; Activity (SIM-A9 [11]): Active |
| CNC(=O)c1cc(S(=O)(=O)NC)c(Cl)cc1NCc1ccco1 | inactive | – | Activity (SIM-A9 [4]): Active |
| CNS(=O)(=O)c1cc(CO)c(NCc2ccco2)cc1Cl | 15% | – | – |
| CNS(=O)(=O)c1cc(C(=O)OC)c(NCc2ccco2)cc1Cl | 27.1% | – | – |
| CN(C)C(=O)c1cc(C(=O)O)c(NCc2ccco2)cc1Cl | 18.4% | Not Active | – |

| SMILES | inhibition [1] | IC50 [12] | also measured |
| --- | --- | --- | --- |
| CNS(=O)(=O)c1cc(-c2noc(=O)[nH]2)c(NCc2ccco2)cc1Cl | 20.2% | Not Active | – |
| O=C(O)c1cc(S(=O)(=O)N2CCCCC2)c(Cl)cc1NCc1ccco1 | 19.1% | Not Active | – |
| O=C(O)c1cc(S(=O)(=O)Nc2ccccc2)c(Cl)cc1NCc1ccco1 | 17.4% | – | – |
| CN(C)S(=O)(=O)c1cc(C(=O)O)c(NCc2ccco2)cc1Cl | inactive | – | – |
| O=C(O)c1cc(S(=O)(=O)NC2CC2)c(Cl)cc1NCc1ccco1 | 29.2% | Not Active | – |
| CNS(=O)(=O)c1cc(C(N)=O)c(NCc2ccco2)cc1Cl | inactive | – | concentration at 0.5 h [2]: 38.2 ng/mL; concentration at 2.5 h [3]: 3.5 ng/g; Kp at 2.5 h [13]: 0.12; Activity (SIM-A9 [5]): Active; concentration at 0.5 h [6]: 5.2 ng/g; Kp at 0.5 h [7]: 0.14; concentration at 2.5 h [8]: 29.3 ng/mL; Activity (SIM-A9 [9]): Active; Activity (SIM-A9 [10]): Active; Activity (SIM-A9 [11]): Active |
| COc1ccc(CNS(=O)(=O)c2cc(C(=O)O)c(NCc3ccco3)cc2Cl)cc1 | 27.8% | Not Active | – |
| COc1ccc(C(O)C(F)(F)F)c(NCc2cscn2)c1 (stereo not drawn) | 6.49% | – | – |
| CC(NS(=O)(=O)c1cc(C(=O)O)c(NCc2ccco2)cc1Cl)c1ccccc1 (stereo not drawn) | 17.6% | – | – |
| O=C(Nc1ccccc1)c1cc(C(=O)O)c(NCc2ccco2)cc1Cl | 29.4% | Not Active | – |
| CNS(=O)(=O)c1cc(C(=O)O)c(NCC2CCCO2)cc1Cl (stereo not drawn) | 17.5% | – | IC50 ([12]; read-out: IC50): 136 µM |
| CNS(=O)(=O)c1cc(C(=O)O)c(NCc2ccco2)cc1Cl | inactive | – | Activity (SIM-A9 [4]): Active |
| OC(c1ccc(Cl)cc1NCc1cscn1)C(F)(F)F (stereo not drawn) | 27.9% | Not Active | – |
| CNS(=O)(=O)c1cc(C(=O)N(C)C)c(NCc2ccco2)cc1Cl | 25.2% | – | concentration at 0.5 h [2]: 302 ng/mL; concentration at 2.5 h [3]: 18.5 ng/g; Kp at 2.5 h [13]: 0.22; Activity (SIM-A9 [4]): Active; concentration at 0.5 h [6]: 61.1 ng/g; Kp at 0.5 h [7]: 0.2; concentration at 2.5 h [8]: 83.2 ng/mL |
| O=C(O)c1cc(C(=O)N2CCOCC2)c(Cl)cc1NCc1ccco1 | 34% | Not Active | – |
| CNC(=O)c1cc(C(=O)O)c(NCc2ccco2)cc1Cl | 19.1% | Not Active | – |
| O=C(O)c1cc(S(=O)(=O)NC2CCCCC2)c(Cl)cc1NCc1ccco1 | 11.3% | – | – |
| O=C(O)c1cc(S(=O)(=O)N2CCOCC2)c(Cl)cc1NCc1ccco1 | inactive | – | – |
| CNS(=O)(=O)c1cc(C(O)C(F)(F)F)c(NCc2ccco2)cc1Cl (stereo not drawn) | – | Not Active | – |
| O=C(O)c1ccc(Cl)cc1NCc1ccco1 | 20.2% | Not Active | – |
